Screens from PubChem.
T cruzi repl: T. cruzi replication inhibition | T. cruzi beta-gal in NIH3T3, luminescence, 90 h | inhibition, % (no concentration beside the values) | actives 1.4% (n = 300,000);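 active = mean inhibition across valid replicates above about 55%, limit read from the data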;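 note: signal also drops with host cell toxicity which is not excluded here; 0% = plate median of DMSO wells and 100% = zero luminescence signal; higher percent means less beta-gal luminescence so fewer parasites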
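Test system: β-gal T. cruzi (Tulahuen C4) inside NIH/3T3 cells / Quantity: 5,000 cells/well / Measured by: luminescence from GalScreen with 0.05% NP40, read after 60 min / Medium: DMEM plus 2% FBS / Measure: parasite load inhibition, % / Reagent: Tulahuen C4 trypomastigotes, 5000/well / Schedule: co-culture of at least 90 h after 3 h attachment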
Mdm2 MdmX PPI: inhibitors of human Mdm2/MdmX interaction; O15151+Q00987; SaOS-2 split-luciferase Mdm2/MdmX complementation, luminescence; inhibition, % at 8 µM; actives 3% (n = 330,000);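 active = inhibition of at least 50% at 8 µM in the primary screen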
Target sequence (O15151 whole entry, looked up): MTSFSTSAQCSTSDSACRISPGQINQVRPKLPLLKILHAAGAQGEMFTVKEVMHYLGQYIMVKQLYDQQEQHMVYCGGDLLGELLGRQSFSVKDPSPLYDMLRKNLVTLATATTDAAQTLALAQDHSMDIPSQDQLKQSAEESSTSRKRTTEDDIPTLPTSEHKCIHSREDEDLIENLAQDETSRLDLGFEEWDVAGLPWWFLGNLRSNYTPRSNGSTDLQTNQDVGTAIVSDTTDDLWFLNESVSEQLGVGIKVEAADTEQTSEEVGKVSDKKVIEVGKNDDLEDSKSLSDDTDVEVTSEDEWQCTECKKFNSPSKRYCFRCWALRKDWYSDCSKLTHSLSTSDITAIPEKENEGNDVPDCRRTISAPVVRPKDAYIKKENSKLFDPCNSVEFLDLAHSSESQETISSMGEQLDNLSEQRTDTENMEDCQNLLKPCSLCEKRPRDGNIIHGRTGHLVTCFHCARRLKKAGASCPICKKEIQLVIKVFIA
Target sequence (Q00987 whole entry, looked up): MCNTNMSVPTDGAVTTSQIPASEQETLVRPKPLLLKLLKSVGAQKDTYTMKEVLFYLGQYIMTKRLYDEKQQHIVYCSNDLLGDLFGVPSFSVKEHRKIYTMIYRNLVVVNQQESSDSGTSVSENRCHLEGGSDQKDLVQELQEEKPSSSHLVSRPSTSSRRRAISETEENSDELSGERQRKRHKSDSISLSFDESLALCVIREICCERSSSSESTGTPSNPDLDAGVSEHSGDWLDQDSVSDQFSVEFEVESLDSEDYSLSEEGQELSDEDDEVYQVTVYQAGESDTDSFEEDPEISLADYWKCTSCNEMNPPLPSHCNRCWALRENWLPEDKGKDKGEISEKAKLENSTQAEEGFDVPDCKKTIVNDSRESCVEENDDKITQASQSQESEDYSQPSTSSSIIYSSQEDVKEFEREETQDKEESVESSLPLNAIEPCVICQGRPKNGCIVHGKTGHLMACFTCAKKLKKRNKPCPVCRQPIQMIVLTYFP
L major viab: reduces viability of Leishmania major promastigotes; resazurin fluorescence viability; inhibition, % at 10 µM; actives 9% (n = 200,000); AID 1063; in the data active = inhibition above about 50%;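 note: promastigotes grown with compound for 44 hours at 28 °C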
Beta cell apopt: blocks beta cell apoptosis | actives 0.8% (n = 300,000) | AID 435005 | protection from apoptosis, % (concentration not given with the values) | INS-1E cytokine-induced death, ATP luminescence, 48 h; percent of positive-control rescue, neutral wells zero;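 active = Every replicate reaches about 75%, or at least half do and their mean reaches it too, limit read from the data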;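 note: 0% = cytokine-treated negative control wells and 100% = positive control rescue; higher means more ATP so stronger rescue from cytokine killing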
CSC inhib: blocks cancer stem cells; cancer stem cell-like cells viability, luminescence; inhibition, % at 7.5 µM; actives 1.1% (n = 300,000); in the data active = inhibition above about 75%; tested in HMLE shEcad cells
SKKanGAS inh: blocks kanamycin growth of S. pyogenes SKKanGAS strain; inhibition, % at 7.5 µM; BacTiter-Glo, 6 h; AID 1662; actives 1.3% (n = 300,000);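 active = mean replicate score, as percent of positive control median, at least 50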;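 note: strain carries kanamycin resistance gene driven by streptokinase promoter and grows in 40 µg/ml kanamycin; loss of luminescence reflects streptokinase promoter inhibition or plain growth inhibition; 0% = median of DMSO wells and 100% = positive control at its reference dose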
Mdm2-MdmX conf: human Mdm2/MdmX binding inhibition, confirmed. shares compounds with Mdm2 MdmX PPI. luminescent assay. inhibition, % at 8 µM. actives 55% (n = 10,000). AID 489028; in the data active = inhibition above about 40%
Full FLuc ctr: full-length luciferase inhibition in Mdm2/MdmX counter-screen; SaOS-2 full-length luciferase counterscreen, luminescence; actives 77% (n = 6,200); inhibition, % at 8 µM; shares compounds with Mdm2 MdmX PPI;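 active = mean inhibition at 8 µM reaching about 37%, which flags the compound as non-specific, limit read from the data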;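 note: p53-null SaOS-2 cells with luciferase driven by a doxycycline-inducible promoter; compound on cells about two nights before reading with doxycycline added after day one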
* hit, by the source's call; ? = inconclusive; . = no result given; ! = a repeat was not active. The list is not random: actives were taken first. Their share in the collection is about 9.4%.

SMILES	T cruzi repl	Mdm2 MdmX PPI	L major viab	Beta cell apopt	CSC inhib	SKKanGAS inh	Mdm2-MdmX conf	Full FLuc ctr
COc1ccc(-c2nnc(Sc3nc4ccccc4o3)c3ccccc23)cc1	17	66*	88*	-3	42	3	42*	68*
COCCn1c(SCC(=O)c2c(-c3ccccc3)n(C)c3ccccc23)nnc1-c1ccncc1	23	-1	-3	-3	6	2	.	.
Cc1c(C(=O)N(C)Cc2ccc(OC(F)F)cc2)oc2ccccc12	12	-29	.	-5	16	-9	.	.
O=C(NCc1ccc(F)cc1)C(=O)Nc1nc(C23CC4CC(CC(C4)C2)C3)cs1	25	59*	25	31	75*	109*	30	.
Cc1ccc(NC(=O)c2nc(S(=O)(=O)Cc3ccccc3C)ncc2Cl)cc1C	-59	100*	.	52	103*	68*	70*	52*
NC(N)=N/N=C/c1cccc([N+](=O)[O-])c1O	34	12	-4	-7	-16	4	.	.
CCCS(=O)(=O)c1cnc(C2COc3ccccc3O2)nc1N (centres undefined)	-2	82*	.	12	?	18	85*	48*
CC(C)(C)C(=O)O/N=C(\N)c1ccc(Oc2cc(Cl)cc(Cl)c2)c([N+](=O)[O-])c1	7	60*	.	9	22	7	8	.
CC[C@]12c3[nH]c4ccc(OC)cc4c3CCN1C(=O)C(CC(=O)NCC13CC4CC(CC(C4)C1)C3)C[C@@H]2C(=O)N1CCN(C(=O)C2CC2)CC1 (some centres undefined)	.	45	.	.	.	.	.	.
COc1ccc2nc(N/C(N)=N/C(=S)Nc3ccccc3)nc(C)c2c1	50	26	37	-3	.	10	.	.
Cc1cc(OCC(=O)NNC(=S)NC(=O)c2cccs2)ccc1Cl	.	30	.	4	3	.	.	.
N/C(=N\OC(=O)N1CCOCC1)c1ccc(Br)cc1	38	100*	27	2	19	6	59*	134*
CN(C)C(=O)CCc1ccc2c3c([nH]c2c1)[C@]1(CCc2ccccc2)[C@@H](C(=O)N2CCCCC2)C[C@H](CC(=O)NCc2ccco2)C(=O)N1CC3	.	98*	.	.	.	.	74*	51*
COc1cccc(-n2ccn(CC(=O)NCCc3ccccc3)c(=O)c2=O)c1	-13	17	.	-7	21	8	.	.
O=C(Nc1ccccc1)c1nc[nH]c1C(=O)NCCN(CCNC(=O)c1[nH]cnc1C(=O)Nc1ccccc1)CCNC(=O)c1[nH]cnc1C(=O)Nc1ccccc1	.	62*	.	-3	43	.	9	.
CC(C)c1cccc(O)c(=O)c1	-5	86*	-9	-3	14	2	74*	28
O=C(c1ccc2c(c1)OCCO2)N1CCN(c2ncc(C(F)(F)F)cc2Cl)CC1	4	-14	.	-4	22	12	.	.
CC(C)(C)[C@@H]1COC(=O)[C@H](Cc2ccc(F)cc2)CC/C=C\C[C@@H](CC(=O)N(CCO)Cc2ccccc2)C(=O)N1	.	3	.	-5	-17	.	.	.
C=C1C(C(=O)Nc2ccc(OC)cc2)C1C(=O)Nc1ccc(OC)cc1 (centres undefined)	-7	72*	.	-6	-7	-4	25	.
Cc1cc(/C=C2\SC(=Nc3ccc(F)cc3)NC2=O)c(C)n1-c1ccc(S(N)(=O)=O)cc1	5	61*	57*	18	52	61*	47*	59*
CCOC(=O)C1CCN(c2ccccc2CN2CCN(c3ccccc3OCC)CC2)CC1	1	63*	.	-3	13	-5	38	71*
N=c1n(CCN2CCCCC2)c2ccccc2n1CC(O)COc1ccccc1 (centres undefined)	10	61*	101*	8	8	0	38	81*
Cc1ccccc1NC(=O)c1[nH]cnc1C(=O)NN	-10	-23	.	-3	-8	-3	.	.
OC1CCCN(Cc2ccccc2)C1 (centres undefined)	5	23	-2	-15	0	-7	.	.
c1ccc(-c2cc(NCCN3CCCCC3)c3ccccc3n2)cc1	47	57*	.	.	.	-1	46*	51*
SMILES	T cruzi repl	Mdm2 MdmX PPI	L major viab	Beta cell apopt	CSC inhib	SKKanGAS inh	Mdm2-MdmX conf	Full FLuc ctr
Cc1cc(=O)n2[nH]c(CCC(=O)O)nc2n1	-2	4	.	0	-16	-8	.	.
Cc1cnc(NC(=O)COc2ccccc2Cl)s1	2	53*	6	-13	.	5	36	.
Cc1cc(C)c2nc(NNC(=O)c3cc(-c4cccs4)nc4ccccc34)sc2c1	46	77*	-2	.	97*	89*	68*	57*
O=C(CN1CCC(n2nnc3cc(F)ccc32)CC1)N1CCCc2ccccc21	-1	-12	9	13	17	-3	.	.
O=C(NCCc1ccccc1)C(c1cccs1)N(C(=O)CCl)c1ccc(Cl)cc1 (centres undefined)	26	99*	101*	18	64	-7	100*	52*
CCOc1ccc(N(C)S(=O)(=O)c2ccc(-c3cc(C)no3)s2)cc1	0	61*	.	15	62	-7	53*	84*
O=C(NC(=S)Nc1ccc(-c2ccc(CO)o2)cc1)c1cccs1	-10	-14	-6	5	0	.	.	.
COc1ccccc1C1=NOC(C(=O)N2CCN(C(=O)c3ccco3)CC2)C1 (centres undefined)	-2	0	.	-6	-10	-4	.	.
N#C/C(N=Nc1ccccc1O)=N\Nc1ccccc1O	29	82*	.	115*	9	36	94*	18
COc1ccc(NC(=O)COc2cccc(-n3cnnn3)c2)cc1Cl	-3	19	.	4	-6	0	.	.
CCCOC(=O)C1NC(=O)N2C(C(=O)OCCC)C(C)(C)S[C@H]12 (some centres undefined)	1	5	.	-6	-6	1	.	.
O=C(Nc1cc(Cl)ccc1-n1cncn1)c1ccc([N+](=O)[O-])s1	69*	58*	.	102*	29	16	33	.
Cc1ccc(NC(=S)N=Nc2c(O)[nH]c3ccccc23)cc1	68*	65*	91*	.	53	73*	52*	67*
Cc1c(-c2ccccc2)oc2c(C(=O)N3CCN(c4ccc([N+](=O)[O-])cc4)CC3)cccc2c1=O	17	67*	25	0	.	16	77*	51*
